Screens: PubChem BioAssay, Broad Institute
Glyco luc inh – N-linked glycosylation inhibition; D54 ERlucT glycosylation luciferase reporter, 24 h; percent of 100 nM tunicamycin response; reporter increase, % at 12.5 µM; hit rate 0.23% among 360,000;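 active means mean luciferase reporter signal, scaled so untreated is 0 and the glycosylation-blocking control 100, at or above a set limit in every replicate; inconclusive means mean reaches the limit but not every replicate does; inactive means mean below the limit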;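 further: luciferase carries N-glycosylation sites so blocking glycosylation raises the light; 0% = median of neutral control wells and 100% = median of 100 nM tunicamycin wells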
HIV Env fusion – blocks HIV Env-driven cell-cell fusion | HeLa-JRFL Env/CEM21 cell fusion, luciferase | inhibition, % at 12.3 µM | hit rate 1.1% among 360,000;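 active means mean replicate inhibition score of at least 50 and every replicate individually at or above 50; inconclusive means only one of the two criteria met; inactive means mean below 50 and not all replicates reaching 50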;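 further: 0% = plate neutral controls and 100% = maraviroc near 300 nM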
PAX8 reporter – inhibitors of PAX8 transcriptional activity in RMG-I cells; hit rate 1.2% among 360,000; RMG-I TPO-luciferase reporter, SteadyGlo, 24 h; AID 652154; inhibition, % at 12.6 µM;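 active means mean replicate inhibition at least 60% with every replicate also reaching 60%; inconclusive means only one of the two criteria is met; inactive means mean below 60% and not all replicates reaching 60%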;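 further: luciferase light reporting Pax8 driven TPO promoter activity; plate controls were median of neutral control wells for no effect and mitoxantrone controls for full effect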
FN deposition inh – fibronectin deposition inhibition; AH1F fibroblasts, Alexa488-fibronectin deposition fluorescence, overnight; inhibition, % at 12.6 µM; hit rate 0.086% among 350,000; AID 743247;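 active means mean inhibition across replicates of 30% or more, regardless of how many single replicates reach that level; inconclusive means mean under 30% yet at least half of replicates reach 30%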;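 further: positive control wells lacked labelled fibronectin entirely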
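Test system: AH1F fibroblast monolayer depositing Alexa488-labelled fibronectin into matrix. Input: 10000 cells per well. Technique: fluorescence, ex 485 nm, em 525 nm. Buffer or medium: DMEM plus 2% serum, read in PBS. Timing: 1 h cell adhesion before compound, then overnight fibronectin incubation. Compound: single dose, pinned. Read-out basis: inhibition from reduced deposited-fibronectin fluorescence.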
EWS-Fli block – inhibitors of EWS/Fli oncoprotein transcriptional activity; A673 NR0B1-luciferase reporter, viability-normalised; inhibition, % at 12.6 µM; hit rate 0.67% among 350,000; AID 651661;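 active means mean inhibition of at least 50% after viability correction, with every replicate also passing that limit; inconclusive means mean reaches 50% but only one of two replicates passes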;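 further: firefly luciferase signal divided by Alamar Blue viability fluorescence both relative to DMSO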
AF4-AF9 inh – inhibitors of human MLL-AF4/AF9 interaction; AlphaScreen, biotin-AF4 peptide binding to FLAG-AF9; inhibition, % at 10 µM; hit rate 0.47% among 350,000;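 active means every replicate reaching a set inhibition limit, whatever the replicate mean, cut at about 25% in these data; inconclusive means mean inhibition reaches that limit but some replicates miss it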;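 further: 0% = plate neutral control median and 100% = total signal loss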
Target sequence (P42568 whole entry, looked up): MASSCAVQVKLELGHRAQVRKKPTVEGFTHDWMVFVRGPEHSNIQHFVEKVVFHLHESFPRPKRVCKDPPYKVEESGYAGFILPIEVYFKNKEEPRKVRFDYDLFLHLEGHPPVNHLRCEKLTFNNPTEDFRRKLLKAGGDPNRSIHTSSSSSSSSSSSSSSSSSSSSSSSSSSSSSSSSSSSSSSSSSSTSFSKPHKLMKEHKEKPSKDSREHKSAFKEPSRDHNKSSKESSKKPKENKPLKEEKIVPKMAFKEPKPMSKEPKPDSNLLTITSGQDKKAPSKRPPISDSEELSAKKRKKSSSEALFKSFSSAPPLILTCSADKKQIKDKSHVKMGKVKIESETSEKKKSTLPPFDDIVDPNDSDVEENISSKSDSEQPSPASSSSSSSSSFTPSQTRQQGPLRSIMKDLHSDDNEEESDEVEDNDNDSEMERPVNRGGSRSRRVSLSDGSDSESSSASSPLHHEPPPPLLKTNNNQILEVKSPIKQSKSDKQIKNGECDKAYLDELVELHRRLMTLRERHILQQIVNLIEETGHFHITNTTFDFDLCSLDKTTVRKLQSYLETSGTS
* = called active by the depositor; ? = inconclusive; / = no result given; [ ] = remark or other dose. Only some compounds are listed: those with a hit (about 2.5% of all), similar ones and a draw of the others.

SMILES	Glyco luc inh	HIV Env fusion	PAX8 reporter	FN deposition inh	EWS-Fli block	AF4-AF9 inh
O=C(c1ccccc1)N1N=C(C(F)(F)F)CC1(O)c1ccccc1O (stereo not drawn)	-1	58*	-22	-5	-18	0
O=C(C1CCCC1)N1CC2(C1)[C@@H](c1ccccc1)[C@H](CO)N2CCC(F)(F)F	/	/	/	5	1	-3
Cc1cccc(C(=O)N[C@H](C(=O)Nc2ncc(C)s2)C(C)C)c1	-1	-324	70*	2	37	-2
CCN(C[C@H]1N[C@@](CC)(C(=O)OC)[C@H]2C(=O)N(Cc3ccccc3)C(=O)[C@@H]12)S(=O)(=O)c1ccc(OC(F)(F)F)cc1	-5	87*	-6	7	8	-1
O=C(Oc1ccccc1C(=O)Nc1ccccc1)c1ccccc1Br	21	-173	-19	-11	53*	-10
C[C@H](CO)N1C[C@H](C)[C@H](CN(C)Cc2cccc(C(F)(F)F)c2)OCc2ccccc2-c2ccccc2C1=O	/	/	28	-18	15	2
Cc1ccc2[nH]c(=O)c(CN(CCc3ccccc3)C(c3nnnn3Cc3ccco3)C(C)C)cc2c1 (stereo not drawn)	-2	72*	10	-3	10	0
Cc1noc(C)c1NC(=O)N(C)C[C@H]1OCCCC[C@H](C)Oc2ccc(NC(=O)c3ccccc3)cc2C(=O)N([C@@H](C)CO)C[C@@H]1C	/	26[16.7 µM]	-3	6	-11	-1
COCC(=O)N1[C@H](CO)[C@@H](c2ccccc2)C12CN(C(=O)c1cccc(F)c1)C2	/	/	-8	/	-2	-7
COc1ccc(NC(=O)Nc2ccc3c(c2)C(=O)N([C@@H](C)CO)C[C@@H](C)[C@H](CN(C)Cc2ccc(C(F)(F)F)cc2)O3)cc1	/	13[16.7 µM]	91*	/	-3	2
C[C@H](CO)N1C[C@H](C)[C@H](CN(C)S(=O)(=O)c2cccs2)OCCCC[C@H](C)Oc2ccc(NC(=O)Nc3ccc(C(F)(F)F)cc3)cc2C1=O	/	36[16.7 µM]	75*	/	-6	0
C[C@H]1CN([C@@H](C)CO)C(=O)c2cc(N(C)C)ccc2O[C@H]1CN(C)Cc1ccc(Oc2ccccc2)cc1	/	-9[16.7 µM]	23	1	8	45*
Cc1cc(NC(=O)CSc2nc(-c3cccs3)nc3ccccc23)no1	18	/	27	20	58*	2
C#CCn1c(C)cc(C)c(S(=O)(=O)c2ccccc2)c1=O	0	-10	-63	-4	-52	-1
Cc1n[nH]c(C)c1S(=O)(=O)N(CC(=O)NC1CCCC1)c1ccc(C(C)C)cc1	-2	86*	-12	-3	-5	1
C#CCOCCOCCOCCNc1nc(N2CCN(C(=O)[C@H](CCCN=C(N)N)n3cc(C(N)[C@H](C)CC)nn3)CC2)nc(N2CCN(C(=O)[C@H](CCCN=C(N)N)n3cc(C(N)[C@@H](C)CC)nn3)CC2)n1 (stereo partly drawn)	2	/	/	/	/	/
COc1cc2nc(C3CCC3)nc(N3CCN(c4ccccc4OC)CC3)c2cc1OC	-7	/	89*	0	11	9
O=C(/C=C/c1ccc(Cl)cc1)c1ccc([N+](=O)[O-])o1	-17	-310	15	-2	25	-9
C[C@H](O)C#Cc1cnc2c(c1)C(=O)N([C@H](C)CO)C[C@H](C)[C@H](CN(C)C(=O)CN1CCOCC1)O2	/	-4[16.7 µM]	13	/	-15	-3
C[C@@H]1CN([C@@H](C)CO)C(=O)c2cc(NC(=O)c3ccccc3)ccc2O[C@@H](C)CCCCO[C@H]1CN(C)CC1CCCCC1	/	63*[16.7 µM]	-18	28	14	27*
Cc1ccc(C(=O)c2cc([N+](=O)[O-])ccc2N2CCOCC2)cc1	10	-20	27	15	/	/
O=C1/C(=C/c2cccc([N+](=O)[O-])c2)CSc2ccc(Cl)cc21	-1	61*	-13	2	-11	-1
O=C(C1CCN(S(=O)(=O)c2ccccc2)CC1)N1CCN(c2ccccc2)CC1	-4	61*	-3	3	8	-2
Cc1c(P(=S)(c2ccccc2)c2ccccc2)[n+]2ccccc2n1C/C=C/c1ccccc1	3	13	101*	7	21	16
C[C@H]1CCCCO[C@H](CN(C)Cc2ccc(Cl)c(Cl)c2)[C@@H](C)CN([C@@H](C)CO)C(=O)c2cc(NC(=O)c3ccccc3)ccc2O1	/	13[16.7 µM]	67*	-11	13	-1
SMILES	Glyco luc inh	HIV Env fusion	PAX8 reporter	FN deposition inh	EWS-Fli block	AF4-AF9 inh
C[C@@H]1CCCCO[C@H](CN(C)Cc2ccc(C(F)(F)F)cc2)[C@H](C)CN([C@H](C)CO)C(=O)c2cc(NS(=O)(=O)c3cn(C)cn3)ccc2O1	/	5[16.7 µM]	-51	/	3	8
C[n+]1c(-c2ccccc2)cc2c(=Cc3ccccc3)c3ccccc3n21	14	46	115*	2	53*	28*
CCOc1ccc(-c2cnc3ccccc3n2)cc1	-21	-13	32	-1	77*	/
CS(=O)(=O)Nc1ccc2c(c1)[C@H]1C[C@@H](CC(=O)NCCN3CCCCC3)O[C@@H](CO)[C@H]1O2	/	67*[16.7 µM]	-22	/	-7	2
Cc1ccc2c(c1)[nH]c1c(N3CCN(Cc4ccccc4)CC3)ncnc12	9	63*	/	-11	/	/
CCCNC(=O)N1C[C@@H](C)[C@@H](OC)CN(C)C(=O)c2ccc(NC(=O)C3CCC3)cc2OC[C@H]1C	/	11[16.7 µM]	2	0	-3	-2
COc1ccc2cc(C3CC=C(CO)CN3S(=O)(=O)c3ccccc3[N+](=O)[O-])n(C(=O)OC(C)(C)C)c2c1 (stereo not drawn)	/	65*	18	-7	5	/
O=C(Cc1ccccn1)N1CC(=O)N2[C@H](C1)[C@@H](c1ccc(C#CC3CCCC3)cc1)[C@@H]2CO	/	/	/	2	-5	4
O=C(C[C@H]1C=C[C@H](NC(=O)C2CC2)[C@H](CO)O1)NCCc1cscn1	/	/	/	-20	-4	-6
OCCN(CCO)c1ncnc2c1sc1nc(N3CCOCC3)c3c(c12)CCCC3	2	?	/	18*	/	/
O=C(CCN1CCCCC1)N[C@@H]1CC[C@@H](CCn2cc(-c3ccccc3)nn2)O[C@@H]1CO	/	75*[16.7 µM]	-12	/	-2	1
Cn1nc2c3cc(F)ccc3n(Cc3ccc(F)cc3)cc-2c1=O	0	13	11	10	4	3
NCc1cc2c3c(c1)CCCN3CCC2	2	11	14	5	9	51*
Cc1cc(C(=O)COC(=O)CNC(=O)c2ccco2)c(C)n1Cc1ccco1	1	/	4	3	/	/
C[C@@H]1CN([C@@H](C)CO)C(=O)Cc2cc(NC(=O)CCCCCC(=O)Nc3ccccc3N)ccc2O[C@@H]1CN(C)Cc1ccc(-c2ccccc2)cc1	/	30[16.7 µM]	24	/	14	2
CO[C@H]1CN(C)C(=O)c2ccc(NS(=O)(=O)c3ccccc3C)cc2OC[C@H](C)N(C)C[C@@H]1C	/	/	3	/	/	1
CCCN(CC(=O)Nc1ccccc1C)C(=O)COc1c(C)cccc1C	-3	-24	-5	5	-5	5
Cc1cc(C)c(S(=O)(=O)N2CCN=C2c2ccccc2)cc1C	0	82*	/	/	/	/
